Measured values published in PubChem BioAssay AID624466 (The Scripps Research Institute Molecular Screening Center, 2012).
Screen size: about 360,000 compounds; about 5,400 (1.5%) were called active.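 How the source made its calls: active means inhibition above a per-plate cutoff, the mean inhibition of test compounds on that plate plus 3 SD (cut at about 49% in these data); inactive means the rest.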 This excerpt belongs to a sample that is enriched for actives.

Each molecule was assayed against Trace amine-associated receptor 1 (Homo sapiens) (UniProt Q96RJ0) (assay: human TAAR1 antagonists, primary screen, Fluo-8 calcium fluorescence, CHO RD-HGA16 cells (AID 624466;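 further: 0% = DMSO plus EC80 beta-PEA response and 100% = DMSO alone without agonist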)). Conditions: CHO RD-HGA16 TAAR1, Fluo-8 calcium fluorescence, antagonist; at 3 µM; stronger effect = higher value.
Trace amine-associated receptor 1 (Homo sapiens), sequence (Q96RJ0 whole entry, looked up, the tested form may be a part): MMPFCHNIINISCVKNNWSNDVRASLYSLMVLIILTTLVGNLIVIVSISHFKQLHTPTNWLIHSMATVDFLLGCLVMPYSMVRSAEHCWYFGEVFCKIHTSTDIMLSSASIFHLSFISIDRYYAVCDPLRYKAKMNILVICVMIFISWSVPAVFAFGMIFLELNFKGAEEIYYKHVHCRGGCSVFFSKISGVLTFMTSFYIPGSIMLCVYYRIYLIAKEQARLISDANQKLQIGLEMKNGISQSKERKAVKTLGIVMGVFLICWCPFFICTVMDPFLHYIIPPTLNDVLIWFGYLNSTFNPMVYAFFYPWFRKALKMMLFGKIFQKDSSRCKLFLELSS
Method in brief: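 Test system: hTAAR1-expressing CHO RD-HGA16 cells, Gα16-coupled; Probe or stimulus: EC80 β-phenethylamine stimulus; Compound dosing: single nominal final test compound concentration of 3 µM; Timing: 140 s kinetic read after compound, 140 s after agonist; Signal: Fluo-8 calcium-sensitive fluorescence; Measure: % inhibition of agonist calcium response; Controls: DMSO and EC80 PEA controls.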

Structure (SMILES) | inhibition
CCCCCCCCNS(=O)(=O)CCNC1CCCCC1 | -6.98% (inactive)
CCc1ccc(S(=O)(=O)Nc2cc3c(cc2N2CCCCC2)n(C)c(=O)c(=O)n3C)cc1 | -20.8% (inactive)
Cc1cc(OCCOc2cccc3cccnc23)c(C)cc1Cl | -4.44% (inactive)
O=C(OCC(=O)N(CCc1ccccc1)Cc1ccccc1)c1ccccc1[N+](=O)[O-] | 71.1% (active)
CCCCOCC1CN(CCCC)S(=O)(=O)c2c(Oc3ccc(F)cc3)cccc2O1 (stereo unspecified) | 30.2% (inactive)
Cc1ccc(NC(=O)N2c3ccccc3SC2c2ccco2)c(C)c1 (stereo unspecified) | -10.8% (inactive)
C=CC[C@]12C[C@@]3(O[C@H](c4ccc(C(F)(F)F)cc4)N=C3C[C@H](c3ccc(OC)cc3)[C@H]1C)N(C1CCN(Cc3ccccc3)CC1)C2=O | -52.6% (inactive)
COc1cc(/C=C/C(=O)Nc2ccc(OC)c(S(=O)(=O)N3CCOCC3)c2)ccc1OCC#N | 14.8% (inactive)
Cc1nnc(SCC(=O)NC(=O)NC2CCCC2)n1N | -8.31% (inactive)
Cc1ccccc1NC(=O)Cc1nc(COC(=O)C(C)(C)Oc2ccc(Cl)cc2)cs1 | 64.8% (active)
COC(=O)c1sc(-c2ccc(C(C)(C)C)cc2)cc1NC(=O)/C=C/C(=O)O | 69.3% (active)
CCN=C1SC(CC(=O)Nc2ccc(C)cc2)C(=O)N1CC (stereo unspecified) | 57.5% (active)
CCOC(=O)C1=C(NC(=S)NC(=O)c2ccccc2)c2ccccc2CC1(C)C | 59.3% (active)
COC(=O)C[C@@H]1C=C[C@@H](NC(=O)c2cccnc2)[C@@H](CO)O1 | -15.9% (inactive)
Cn1cccc1C(=O)OCC(=O)c1ccc(Br)s1 | -0.72% (inactive)
Nc1nc(CC(=O)CSc2ccc(Cl)cc2)nc(Nc2ccc(F)cc2)n1 | -2.27% (inactive)
COc1ccc(CC(N)c2csc(NC(=O)Cc3ccccc3)n2)cc1 (stereo unspecified) | 15.7% (inactive)
O=C(NNC(=O)c1ccccc1O)c1ccccc1O | -13.5% (inactive)
O=C(Cc1ccccc1)Nc1c(Cl)ccc2nsnc12 | 3.32% (inactive)

Structure (SMILES) | inhibition
O=C(Cc1ccccc1)Nc1cccc(C(=O)N/N=C/c2ccco2)c1 | 7.95% (inactive)
COc1cc(OC)c(C(=O)NNC(=O)c2ccc(NS(=O)(=O)c3cccs3)cc2)cc1OC | -17.5% (inactive)
CSc1ncnc2c1ncn2CC(=O)C1CCC2C3CCC4=CC(=O)CCC4(C)C3CCC12C (stereo unspecified) | 61.8% (active)
CC(=O)N1CCN(C(=O)c2cc(-c3ccc(Cl)s3)nc3ccccc23)CC1 | 52% (active)
Cc1cc(Cl)ccc1OCCCC(=O)Nc1cccc(-n2cnnn2)c1 | 53% (active)
O=C(COC(=O)c1cc(S(=O)(=O)N2CCOCC2)ccc1Cl)NCCc1ccccc1 | -6.27% (inactive)
CCCCCCCCN1C(=O)[C@H](CC(=O)NCC23CC4CC(CC(C4)C2)C3)C[C@@]2(C(=O)OC)CCCCC=C12 | -15.3% (inactive)
S=C(NCc1ccco1)Nc1ccc2c(c1)OCCO2 | -13.5% (inactive)
Cc1ccc(C)c(-c2nnc(NC(=O)CS(=O)(=O)c3ccccc3)o2)c1 | -13.2% (inactive)
Cc1ccc(S(=O)(=O)N[C@H]2CCC[C@@H]2O)cc1 | -6.11% (inactive)
O=C(NCCN1CCOCC1)[C@H](Cc1ccccc1)N1C(=O)c2ccccc2C1=O | -8.4% (inactive)
CC(=O)Nc1ccc(NC(=O)CCN2C(=O)C3CC=CCC3C2=O)cc1 (stereo unspecified) | -7.1% (inactive)
Cc1nc2c(OCc3ccc(Cl)cc3Cl)cccn2c1N(C)CC1CC1 | 16.7% (inactive)
CC(Oc1ccc2ccccc2c1)C(=O)NNC(=S)NC(=O)c1ccco1 (stereo unspecified) | 61.9% (active)
NC(=O)c1ncn([C@@H]2O[C@H](C(=O)O)[C@@H](O)[C@H]2O)n1 | -11.9% (inactive)
COc1ccc(Cl)cc1NC(=O)CN(C)C(=O)c1ccc2n[nH]nc2c1 | -6.92% (inactive)
COc1ccccc1-c1cc(NC(C)=O)c2ncc(-c3ccc(F)cc3)n2c1 | 11% (inactive)
Cc1cccc(C)c1NC(=O)C(c1cccc(F)c1)N1CCN(C)CC1 (stereo unspecified) | -12.4% (inactive)
CC(=O)n1cc([C@H]2C=C(C(=O)N3CCOCC3)O[C@@H](OCc3ccc(CO)cc3)C2)c2ccccc21 | 51.8% (active)

Structure (SMILES) | inhibition
CC1(C)C(=O)Nc2ccccc2N1C(=O)COC(=O)Cn1cnc2ccccc2c1=O | 12.5% (inactive)
CC(=O)c1c(C)[nH]c(C(=O)COC(=O)c2cccc(S(=O)(=O)N(C)c3ccccc3)c2)c1C | 81.8% (active)
COC(=O)C(C)N(C#N)c1nc(C)nc(C)n1 (stereo unspecified) | -2.26% (inactive)
Cc1ccc(S(=O)(=O)N2CCCC2C(=O)NCc2ccco2)cc1 (stereo unspecified) | -5.82% (inactive)
COC(=O)N1Cc2ccnnc2CC1c1ccccc1Br (stereo unspecified) | -6.91% (inactive)
CC(C)CC1NC(=O)c2cc(Cl)ccc2-n2c1nc1ccccc1c2=O (stereo unspecified) | -6.66% (inactive)
COc1ccc(CCNC(=O)C2CCCN(S(=O)(=O)c3ccc(OC)cc3)C2)cc1 (stereo unspecified) | 5.88% (inactive)
O=C(O)c1ccc(NC(=O)c2ccc(COc3ccc(Cl)cc3)o2)cc1 | 34.7% (inactive)
NC(=O)c1ccsc1NC(=O)COC(=O)COc1ccc(C=O)cc1 | 24.6% (inactive)
CCOc1ccc(-c2cc(C(=O)N/N=C/c3ccc(O)cc3)c3ccccc3n2)cc1 | 0.39% (inactive)
Cc1ccc(C2CC(c3cccc(NS(C)(=O)=O)c3)=NN2S(C)(=O)=O)cc1 (stereo unspecified) | 0.27% (inactive)
Cc1ccc(C2=CSC3=NS(=O)(=O)CCN23)cc1C | 10.5% (inactive)
O=C1NC[C@H](CCCCN2C[C@H](Cc3ccccc3)N(Cc3ccccc3)C(=O)C2=O)N(CCc2ccc(O)cc2)C1=O | -9.2% (inactive)
O=C(CN1CCCSc2ccccc21)N1CCN(S(=O)(=O)c2ccccc2)CC1 | 18.8% (inactive)
COc1cccc(-c2nc3nc(C)cc(C)n3c2NC2CCCCC2)c1 | -7.98% (inactive)
CN(c1ccccc1)S(=O)(=O)c1cc(C(=O)Nc2nc3ccccc3[nH]2)ccc1Cl | 59% (active)
CC(C)CC(=O)NC(=S)NCc1ccccc1 | -16.9% (inactive)
NS(=O)(=O)c1ccc(NC(=O)COC(=O)c2c3c(nc4ccccc24)/C(=C\c2ccc4c(c2)OCO4)CCC3)cc1 | 6.15% (inactive)
